Most compounds without a hit are left out; they make up all but 3.6% or so of the library.
VIM-2 inhibitor: blocks Pseudomonas aeruginosa VIM-2 metallo-beta-lactamase; purified VIM-2, nitrocefin hydrolysis, epi-absorbance fluorescence; inhibition, % at 5.6 µM; 290,000 tested, 0.89% active; AID 1527;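 active = inhibition above the mean of all tested compounds plus 3 SD, cutoff set per screening run, cut at about 7.5% in these data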;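 also: red hydrolysis product quenches plate fluorescence so inhibitors raise well fluorescence; 0% = enzyme with DMSO and 100% = DMSO without enzyme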
PAFAH2 FP inh: PAFAH2 (human) inhibition. inhibition, % at 3.39 µM. Q99487. recombinant PAFAH2, FP-rhodamine activity probe, fluorescence polarization. 340,000 tested, 0.99% active;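 active = inhibition above the mean over all tested compounds plus 3 SD, cut at about 30% in these data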;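 also: inhibitors block probe labeling of enzyme so polarization drops; 0% = enzyme with DMSO and 100% = wells lacking PAFAH2 protein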
PAFAH1B3 inh: inhibitors of human PAFAH1B3; Q15102; recombinant PAFAH1B3, FP-rhodamine probe, fluorescence polarization; inhibition, % at 3.39 µM; 340,000 tested, 0.28% active; AID 492972;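 active = inhibition above the screen-wide average of all tested compounds plus 3 SD, cut at about 25% in these data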;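 also: 0% = enzyme with DMSO only and 100% = wells lacking PAFAH1B3 protein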
Target sequence (Q15102 whole entry, looked up): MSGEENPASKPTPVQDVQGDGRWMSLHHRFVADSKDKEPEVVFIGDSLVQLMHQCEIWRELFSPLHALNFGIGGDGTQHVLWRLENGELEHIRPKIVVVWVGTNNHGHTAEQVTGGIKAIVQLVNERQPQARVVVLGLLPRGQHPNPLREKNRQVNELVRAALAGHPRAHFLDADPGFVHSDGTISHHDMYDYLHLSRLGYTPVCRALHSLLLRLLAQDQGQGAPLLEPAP
pPAFAH inh: pPAFAH (human) enzyme inhibition; Q13093; recombinant pPAFAH, FP-rhodamine probe fluorescence polarization; inhibition, % at 3.39 µM; 330,000 tested, 1.5% active; AID 463082;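 active = inhibition above the mean inhibition across the screen plus 3 SD, cut at about 25% in these data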;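 also: inhibitors block binding of the rhodamine activity-based probe so polarization drops; 0% = enzyme with DMSO and 100% = wells lacking pPAFAH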
PAFAH1B2 FP inh: inhibitors of human PAFAH1B2; 340,000 tested, 1.2% active; P68402; recombinant PAFAH1B2, FP-rhodamine activity probe, fluorescence polarization; inhibition, % at 3.39 µM; AID 492953;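 active = inhibition above the mean of all tested compounds plus 3 SD, cut at about 24% in these data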;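 also: 0% = enzyme with DMSO and 100% = wells lacking PAFAH1B2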
Target sequence (P68402 whole entry, looked up): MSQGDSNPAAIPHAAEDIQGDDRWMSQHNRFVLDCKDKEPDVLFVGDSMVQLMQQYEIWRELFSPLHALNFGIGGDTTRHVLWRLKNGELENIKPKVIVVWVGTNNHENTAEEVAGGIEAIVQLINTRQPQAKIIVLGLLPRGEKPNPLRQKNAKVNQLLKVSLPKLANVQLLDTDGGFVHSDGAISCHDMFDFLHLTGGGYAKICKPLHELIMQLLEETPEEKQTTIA
IMP-1 inh: inhibitors of Pseudomonas aeruginosa IMP-1 metallo-beta-lactamase; purified IMP-1, nitrocefin hydrolysis, epi-absorbance fluorescence; inhibition, % at 5.6 µM; 290,000 tested, 0.45% active;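 active = inhibition above the mean plus 3 SD of all compounds in the same screening run, cut at about 4.5% in these data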;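 also: 0% = IMP-1 with DMSO and 100% = DMSO wells lacking enzyme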
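System: purified IMP-1; amount: IMP-1 0.2 nM before substrate addition; compound: single dose, 5.6 µM; times: 25 °C, 15 min preincubation, 25 min reaction; signal: Epi-absorbance via hydrolysed-nitrocefin quenching of white-plate fluorescence, 480/530 nm, EDTA stop; benchmarks: DMSO with and without IMP-1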
Numbers without * were called inactive.

Screening O=C(Nc1ccc(Nc2ccncc2)cc1)c1ccc(Nc2ccnc3ccc([N+](=O)[O-])cc23)cc1[N+](=O)[O-] returned VIM-2 inhibitor 2, PAFAH2 FP inh -2, PAFAH1B3 inh 11, pPAFAH inh 24, PAFAH1B2 FP inh 3 and IMP-1 inh 9.1*.
Screening O=C(CN1CCN(c2ccccn2)CC1)Nc1ccc(OC(F)(F)F)cc1 returned VIM-2 inhibitor -5, PAFAH2 FP inh 0, PAFAH1B3 inh 7, pPAFAH inh 5, PAFAH1B2 FP inh -5 and IMP-1 inh 6.1*.
`CN(C(=O)c1cccc(NC(=O)Cc2ccc(NC(=O)C3CCCN(C(=O)C4CC4)C3)cc2)c1)C1CCCC1` (configuration not stated) gave PAFAH2 FP inh 4, PAFAH1B3 inh 14 and PAFAH1B2 FP inh 1.
Screening CCC(C)NC(=O)NC(=O)CSc1nnc(-c2ccccc2F)n1C1CC1 (configuration not stated) returned VIM-2 inhibitor -2, PAFAH2 FP inh 10, PAFAH1B3 inh 2, pPAFAH inh 1, PAFAH1B2 FP inh -4 and IMP-1 inh -4.
For COc1ccc(CCNC(=O)COC(=O)/C=C/c2ccc3c(c2)OCO3)cc1OC the results were PAFAH2 FP inh 6, PAFAH1B3 inh 8, pPAFAH inh -3 and PAFAH1B2 FP inh 2.
For Cc1ccccc1-c1nnc(SCC(=O)NC2CCCC2)o1 the results were VIM-2 inhibitor 0, PAFAH2 FP inh -1, PAFAH1B3 inh -2, pPAFAH inh 2, PAFAH1B2 FP inh 3 and IMP-1 inh -1.
`Cc1ccc(NC(=O)/C(C#N)=C(\N)C(Cl)(Cl)Cl)nc1` gave VIM-2 inhibitor -3, PAFAH2 FP inh 41*, PAFAH1B3 inh 43*, pPAFAH inh 6, PAFAH1B2 FP inh 45* and IMP-1 inh -2.
O=C(NCCS(=O)(=O)N1CCN(c2ccccc2F)CC1)c1ccc2c(c1)OCO2 was read as PAFAH2 FP inh 0, PAFAH1B3 inh 2, pPAFAH inh 3 and PAFAH1B2 FP inh 7.
`COc1cc(C(=S)N2CCN(C)CC2)ccc1OCC(=O)NCc1ccccc1` gave VIM-2 inhibitor 2, pPAFAH inh 2 and IMP-1 inh 0.
Cc1ccc(C(=O)OCC(=O)N(CCc2ccccc2)Cc2ccccc2)cc1S(=O)(=O)N1CCOCC1 was read as PAFAH2 FP inh -2, PAFAH1B3 inh 0, pPAFAH inh -2 and PAFAH1B2 FP inh -4.
For COc1ccccc1NS(=O)(=O)c1cc(NC(=O)C2CCC2)ccc1N1CCCCC1 the results were VIM-2 inhibitor -1, PAFAH2 FP inh -20, PAFAH1B3 inh -6, pPAFAH inh -23, PAFAH1B2 FP inh -5 and IMP-1 inh -4.
O=c1cc(-c2ccc(O)c(O)c2)oc2cc(O[C@@H]3O[C@H](CO)[C@@H](O)[C@H](O)[C@H]3O)cc(O)c12 was read as PAFAH2 FP inh 52*, PAFAH1B3 inh 67*, pPAFAH inh 15 and PAFAH1B2 FP inh 67*.
Screening CCCNC(=O)C1CCN(S(=O)(=O)c2ccc(Br)cc2)CC1 returned VIM-2 inhibitor -2, PAFAH2 FP inh 5, PAFAH1B3 inh 4, pPAFAH inh 0, PAFAH1B2 FP inh 25* and IMP-1 inh 2.
For CN(C)c1ccc(NC(=O)CSc2nc3ccccc3c(=O)n2C2CCCCC2)cc1 the results were VIM-2 inhibitor -1, PAFAH2 FP inh 1, PAFAH1B3 inh 12, pPAFAH inh 34*, PAFAH1B2 FP inh 4 and IMP-1 inh 0.
`Cc1ccc(C=Nc2cccnc2N)cc1` gave VIM-2 inhibitor 1, PAFAH2 FP inh 7, PAFAH1B3 inh 2, pPAFAH inh 7, PAFAH1B2 FP inh 3 and IMP-1 inh 4.8*.
Screening COCCCNc1ncnc2ccc(C)cc12 returned VIM-2 inhibitor -4, PAFAH2 FP inh 4, PAFAH1B3 inh 1, pPAFAH inh 25*, PAFAH1B2 FP inh 3 and IMP-1 inh 1.
Screening COc1ccc(/C=N/NC(=O)c2ccc(CN3C(=O)c4cccc5cccc3c45)cc2)cc1O returned VIM-2 inhibitor -4, PAFAH2 FP inh -34, PAFAH1B3 inh 25, pPAFAH inh 5, PAFAH1B2 FP inh 27* and IMP-1 inh -3.
Screening COc1ccc(C(=O)NC(=S)N(CCC(C)C)c2c(N)n(Cc3ccccc3)c(=O)[nH]c2=O)cc1 returned VIM-2 inhibitor -4, PAFAH2 FP inh -2, PAFAH1B3 inh 4, pPAFAH inh 5, PAFAH1B2 FP inh 2 and IMP-1 inh -3.
Screening O=C1CCc2cccc(O)c2N1 returned PAFAH2 FP inh 1, PAFAH1B3 inh 3 and PAFAH1B2 FP inh 1.
For COc1cccc(-c2c(C(=O)O)cc(O)c3ccc(OC)cc23)c1 the results were PAFAH2 FP inh 2, PAFAH1B3 inh 2 and PAFAH1B2 FP inh -1.
Screening COc1cccc(NC(=O)COc2ccc(C(=S)N3CCN(C)CC3)cc2OC)c1 returned VIM-2 inhibitor 8.3*, PAFAH2 FP inh 2, PAFAH1B3 inh 0, pPAFAH inh 5, PAFAH1B2 FP inh 1 and IMP-1 inh 1.
Cc1ccc(CCNC(=O)C2CCCN(S(=O)(=O)c3c(C)nn(C)c3C)C2)cc1 (configuration not stated) was read as VIM-2 inhibitor -6, PAFAH2 FP inh -2, PAFAH1B3 inh 10, pPAFAH inh 5, PAFAH1B2 FP inh 29* and IMP-1 inh -3.
`CN(C)CCCN1C(=O)c2cccc3cccc(c23)C1=O` gave VIM-2 inhibitor 7.8*, PAFAH2 FP inh 0, PAFAH1B3 inh 7, pPAFAH inh 2, PAFAH1B2 FP inh 5 and IMP-1 inh -4.
`O=C(O)C1CCN(C(=O)CSc2nc3ccccc3c(=O)n2-c2ccc(Cl)cc2)CC1` gave VIM-2 inhibitor -2, PAFAH2 FP inh 0, PAFAH1B3 inh 0, pPAFAH inh -3, PAFAH1B2 FP inh 0 and IMP-1 inh -3.
CN(c1ccccc1)c1ccc(/C=C(/CCC(=O)O)c2nc3ccccc3s2)cc1[N+](=O)[O-] was read as PAFAH2 FP inh 41*, PAFAH1B3 inh 12 and PAFAH1B2 FP inh 94*.
Screening CCc1cc(=O)oc2c(C)c(OC(C)C(=O)NC3CC(C)(C)NC(C)(C)C3)ccc12 (configuration not stated) returned VIM-2 inhibitor 8.1*, PAFAH2 FP inh 0, PAFAH1B3 inh 5, pPAFAH inh 1, PAFAH1B2 FP inh 1 and IMP-1 inh 2.
Screening Cc1cccc(N2CCN(CC(=O)Nc3ccc(S(=O)(=O)N4CCOCC4)cc3)CC2)c1C returned VIM-2 inhibitor 2, PAFAH2 FP inh 3, PAFAH1B3 inh 12, pPAFAH inh 1, PAFAH1B2 FP inh 0 and IMP-1 inh 4.5*.
